{"data": "Assay results of several laboratories", "MET": "Hepatocyte growth factor receptor (MET, Homo sapiens, UniProt P08581)", "MET M1250T": "Hepatocyte growth factor receptor (MET, Homo sapiens, UniProt P08581, M1250T)", "MET Y1235D": "Hepatocyte growth factor receptor (MET, Homo sapiens, UniProt P08581, Y1235D)"}
{"Structure (SMILES)": "C[C@H]1CCN(c2nccc(-c3cnn4ncccc34)n2)C1", "target": "MET", "read-out": "binding", "concentration": "1 µM", "remaining binding": "94%"}
{"Structure (SMILES)": "O=C(c1ccc(Nc2ncc(Cl)c(-c3ccc(Cl)s3)n2)cc1)N1CCC(N2CCCC2)CC1", "target": "MET M1250T", "read-out": "binding", "technique": "competition with immobilised ligand", "concentration": "1 µM", "remaining binding": "6.5%"}
{"Structure (SMILES)": "Cc1cnn2ncc(-c3ccnc(N(C)C)n3)c2c1", "target": "MET M1250T", "read-out": "binding", "concentration": "1 µM", "remaining binding": "61%"}
{"Structure (SMILES)": "CN(C)C(=O)Cn1cc(-c2nc(C3(c4ccc(-c5cnc(N)nc5)cc4)CC3)no2)cn1", "target": "MET M1250T", "read-out": "cell-free assay", "technique": "competition with immobilised ligand", "concentration": "1 µM", "remaining binding": "100%"}
{"Structure (SMILES)": "O=C(NCC1CCOCC1)c1n[nH]cc1NC(=O)c1c(F)cccc1F", "target": "MET Y1235D", "read-out": "binding", "technique": "competition with immobilised ligand", "concentration": "1 µM", "remaining binding": "97%"}
{"Structure (SMILES)": "O=C(c1ccc(Nc2nccc(-c3cc4ccccc4s3)n2)cc1)N1CCC(N2CCCC2)CC1", "target": "MET Y1235D", "read-out": "binding", "technique": "competition with immobilised ligand", "concentration": "1 µM", "remaining binding": "85%"}
{"Structure (SMILES)": "CCN1CCN(Cc2ccc(C(=O)Nc3ccc(C)c(Oc4ccc5c(c4)CC(=O)N5)c3)cc2C(F)(F)F)CC1", "target": "MET", "read-out": "binding", "technique": "competition with immobilised ligand", "concentration": "1 µM", "remaining binding": "100%"}
{"Structure (SMILES)": "COc1ncc2cc3ccccc3nc2c1C#N", "target": "MET Y1235D", "read-out": "cell-free assay", "technique": "competition with immobilised ligand", "concentration": "5 µM", "remaining binding": "80%"}
{"Structure (SMILES)": "FC(F)(F)c1ccc2c(c1)nc(-c1cccnc1)n2C1CC1", "target": "MET Y1235D", "read-out": "cell-free assay", "technique": "competition with immobilised ligand", "concentration": "1 µM", "remaining binding": "100%"}
{"Structure (SMILES)": "CN(C)c1nccc(-c2cnn3ncccc23)n1", "target": "MET Y1235D", "read-out": "binding", "concentration": "1 µM", "remaining binding": "90%"}
{"Structure (SMILES)": "CN(C(=O)c1ccccc1)c1cc(N(C)c2ccc3c(c2)CCc2ccc(C(=O)NCCN4CCOCC4)cc2C3=O)ccc1F", "target": "MET Y1235D", "read-out": "cell-free assay", "technique": "competition with immobilised ligand", "concentration": "1 µM", "remaining binding": "85%"}
{"Structure (SMILES)": "CNC(=O)[C@@H]1CC[C@@H](n2c(-c3ccc4cnccc4c3)nc3ccc(C(=O)NCc4cccc(C(N)=O)c4)cc32)C1", "target": "MET M1250T", "read-out": "binding", "technique": "competition with immobilised ligand", "concentration": "1 µM", "remaining binding": "100%"}
{"Structure (SMILES)": "CN(CCCC(F)(F)F)c1nccc(-c2cnn3ncccc23)n1", "target": "MET", "read-out": "binding", "concentration": "1 µM", "remaining binding": "100%"}
{"Structure (SMILES)": "O=C(c1ccc(Nc2ncc(Cl)c(-c3cc4ccccc4s3)n2)cc1)N1CCC(N2CCCC2)CC1", "target": "MET", "read-out": "binding", "technique": "competition with immobilised ligand", "concentration": "1 µM", "remaining binding": "82%"}
{"Structure (SMILES)": "C[C@H](NC(=O)c1cnc2n1[C@](C)(Cc1ccc(C#N)cc1)C(=O)N2c1cc(Cl)c(F)c(Cl)c1)C(=O)NC1(c2ccccn2)CC1", "target": "MET", "read-out": "cell-free assay", "technique": "competition with immobilised ligand", "concentration": "1 µM", "remaining binding": "100%"}
{"Structure (SMILES)": "N[C@H]1CCN(c2nccc(-c3cnn4ncccc34)n2)C1", "target": "MET", "read-out": "binding", "concentration": "1 µM", "remaining binding": "90%"}
{"Structure (SMILES)": "O=C1CCc2cc(Nc3cc(OC4CCOCC4)c([N+](=O)[O-])cc3Cl)ccc2N1", "target": "MET Y1235D", "read-out": "cell-free assay", "technique": "competition with immobilised ligand", "concentration": "1 µM", "remaining binding": "100%"}
{"Structure (SMILES)": "COc1cnc(Nc2cccc(S(N)(=O)=O)c2)nc1N1CCN(c2ccccc2)C(=O)C1", "target": "MET", "read-out": "binding", "technique": "competition with immobilised ligand", "concentration": "1 µM", "remaining binding": "100%"}
